This is an account of results in ChEMBL document CHEMBL1921780, “Novel 3-nitro-1H-1,2,4-triazole-based aliphatic and aromatic amines as anti-chagasic agents” (J Med Chem, 2011).

The test system of series [1] is Trypanosoma brucei brucei. In words: Ratio of IC50 for blood-stream Trypanosoma brucei brucei expressing type 1 nitroreductase in the absence of tetracycline to IC50 for tetracycline-induced blood-stream Trypanosoma brucei brucei overexpressing type 1 nitroreductase. Type of series: functional. Summed up: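 Each culture seeded at 1 × 10^3 per ml, given compound for 3 days at 37 °C, then Alamar blue added for 16 h. IC50 taken from cell density, and the ratio is uninduced over induced.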

A short description of series [2]: Dissociation constant, pKa of the compound. The class given is physicochemical.
For series [3], the system named is Trypanosoma cruzi. The series is described as follows: Antitrypanosomal activity against amastigotes of Trypanosoma cruzi Tulahuen C4 infected in rat L6 cells after 72 hrs by alamar blue assay. The conditions noted are these: Tulahuen C4, L6, 72 h. In general terms: Alamar Blue is a resazurin reagent that responds to reducing activity.
Series [4] is described as follows: Selectivity index, ratio of IC50 for rat L6 cells to IC50 for Trypanosoma cruzi Tulahuen C4. The class given is toxicity, cell-based. The conditions noted are these: L6 cells versus Trypanosoma cruzi Tulahuen C4, read-out: Ratio IC50. An outline of the steps:
(§1)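 Selectivity index is the L6 myoblast IC50 divided by the IC50 for each parasite. L. donovani was tested as axenic amastigotes. Both IC50s came from 96-well dose-response screens fitted by linear regression of sigmoidal curves.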

Another series deals with Salmonella typhimurium. The series is described as follows: Induction of mutagenesis in Salmonella Typhimurium by Ames test. Type of series: toxicity, organism-based. The conditions noted are these: salmonella enterica subsp. enterica serovar typhimurium.
The test system of series [5] is Trypanosoma brucei brucei. The series is described as follows: Antitrypanosomal activity against tetracycline-induced blood-stream Trypanosoma brucei brucei overexpressing type 1 nitroreductase after 3 days by alamar blue assay. Type of series: functional, organism-based. The settings on record: 72 h. An outline of the steps: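 Bloodstream-form parasites carrying inducible TbNTR, with expression induced by tetracycline (1 μg/mL). Seeded at 1 × 10^3 per ml with a range of nitrotriazole or nifurtimox concentrations. Incubated 3 days at 37 °C, then Alamar blue added for 16 h. IC50 taken from cell density.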

For series [6], the system named is Trypanosoma brucei brucei. The series is described as follows: Antitrypanosomal activity against blood-stream Trypanosoma brucei brucei after 3 days by alamar blue assay. The settings on record: 72 h. The class given is functional, organism-based. An outline of the steps:
(§2)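 Bloodstream-form parasites seeded at 1 × 10^3 per ml in growth medium with a range of nitrotriazole or nifurtimox concentrations, no tetracycline. Incubated 3 days at 37 °C, then Alamar blue added for a further 16 h. IC50 taken from culture cell density.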

Series [7] is described as follows: Selectivity index, ratio of IC50 for rat L6 cells to IC50 for Trypanosoma brucei rhodesiense STIB 900. The class given is toxicity, cell-based. The conditions noted are these: L6 cells versus Trypanosoma brucei rhodesiense STIB 900, read-out: Ratio IC50. Summed up:
as §1

For series [8], the system named is Trypanosoma brucei rhodesiense. The series is described as follows: Antitrypanosomal activity against blood stream form of Trypanosoma brucei rhodesiense STIB 900 […] after 72 hrs by alamar blue assay. The settings on record: STIB 900, 72 h. The class given is functional, organism-based.
Series [9] has as its system Trypanosoma cruzi. In words: Ratio of benznidazole IC50 to compound IC50 for Trypanosoma cruzi Tulahuen C4 infected in rat L6 cells after 72 hrs by alamar blue assay. The class given is functional.
Series [10] concerns Trypanosoma brucei brucei. The series is described as follows: Antitrypanosomal activity against blood-stream Trypanosoma brucei brucei expressing type 1 nitroreductase after 3 days by alamar blue assay in absence of tetracycline. Type of series: functional, organism-based. The settings on record: 72 h. An outline of the steps:
as §2

The test system of a further series is L6. In words: Cytotoxicity against rat L6 cells after 72 hrs by alamar blue assay. The class given is cell-based. The conditions noted are these: L6, 72 h. Summed up:
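Run in 96-well plates with a compound dose series. T. cruzi was tested as amastigotes inside infected L6 rat skeletal myoblasts. Uninfected L6 cells were used for cytotoxicity. IC50 was obtained by linear regression from sigmoidal dose–inhibition curves.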

The nature of series [11]: Selectivity index, ratio of IC50 for rat L6 cells to IC50 for Leishmania donovani MHOM-ET-67/L82. The class given is toxicity, cell-based. The conditions noted are these: L6 cells versus Leishmania donovani MHOM-ET-67/L82, read-out: Ratio IC50. An outline of the steps: as §1
For a further series, the system named is Leishmania donovani. The series is described as follows: Antileishmanial activity against Leishmania donovani MHOM-ET-67/L82 axenic amastigotes after 72 hrs by alamar blue assay. The conditions noted are these: MHOM-ET-67/L82, 72 h.
In series [12] the test system is Trypanosoma cruzi. In words: Antitrypanosomal activity against amastigote form of Trypanosoma cruzi Tulahuen C4 infected in rat L6 cells after 72 hrs by alamar blue assay. The settings on record: Tulahuen C4, L6, 72 h.

Each structure is given as a SMILES string.

Turning to `Cl.O=[N+]([O-])c1ncn(CCCNc2nc(-c3ccccc3)nc3ccccc23)n1`, the results for the “Ratio IC50” value (in series [1]; in the series on Trypanosoma cruzi [9]) were 64 and 0.9, respectively. This compound yielded a pKa in [2] of 5.06. The IC50 in the series with Trypanosoma cruzi [3] stood at 1.48 µM; in series [5], 0.07 µM; in [6] it was 2.63 µM; in [8] it was 1.42 µM; in series [10], 4.48 µM; in the series on L6 it was 97 µM. In addition, the midpoint of inhibition in the series on Leishmania donovani, the IC50, lay at 9.48 µM. For the same compound, the selectivity ratio in series [4] came out at 66; in [7], 68; in series [11] it was 10. Further, the Activity entry in the series with Salmonella typhimurium is recorded as “Non-toxic”.

Take `Cl.O=[N+]([O-])c1ncn(CCCNc2ccnc3cc(Cl)ccc23)n1`: the pKa in series [2] worked out at 7.31. Also, the 50% inhibitory concentration (IC50) was 0.607 µM with Trypanosoma cruzi [3], 0.309 µM in series [8], 143 µM with L6 and 45.8 µM with Leishmania donovani. In addition, the selectivity ratio in series [4] came to 236; in [7] it was 463; in series [11], 3. Moreover, the Activity entry with Salmonella typhimurium is given as “Non-toxic”. In addition, the “Ratio IC50” value with Trypanosoma cruzi [9] worked out at 2.2.

As to `Cl.O=[N+]([O-])c1ncn(CCCNCc2cc(C(F)(F)F)cc(C(F)(F)F)c2)n1`, the “Ratio IC50” value came out at 14 in series [1] and 8 with Trypanosoma cruzi [9]. In [2], the pKa was found to be 9.44. The IC50 was 0.169 µM in the series on Trypanosoma cruzi [3]; 0.76 µM in [5]; 7.83 µM in series [6]; 7.84 µM in series [8]; 11.1 µM in [10]; 138 µM with L6. This compound also registered an IC50 in the series with Leishmania donovani of 11.1 µM. Besides, the selectivity ratio in [4] was 816; in series [7] it was 18; in series [11] it was 12. Moreover, the Activity entry in the series on Salmonella typhimurium is given as “Non-toxic”.

Turning to `O=C(Cn1ccnc1[N+](=O)[O-])NCc1ccccc1` [BENZNIDAZOLE], the IC50 in the series on Trypanosoma cruzi [12] was found to be 1.35 µM. Besides, the “Ratio IC50” value in the series on Trypanosoma cruzi [9] amounted to 1.

As a reminder, the pKa is the pH at which an ionisable group is half protonated. As usually defined, the IC50 is the concentration that inhibits the measured activity by half. Low values mean higher potency, high ones lower potency.
